Viability and level, % of control data for nine molecules are collected here from ChEMBL document CHEMBL1141264, “Cucurbitane-type triterpenoids from the fruits of Momordica charantia and their cancer chemopreventive effects” (J Nat Prod, 2007).

A short description of data set [1]: Cytotoxicity against human Raji cells assessed as cell viability at 1000 mol ratio/TPA relative to control. The conditions noted are these: read-out: Activity. The class given is cell-based. A digest of the protocol: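 Raji cells stimulated with TPA at 32 pmol (20 ng), taken as 100% positive control. Test compound added at mol ratio to TPA of 1000, 500, 100 or 10 (1000:1 = 32 nmol). EBV-EA induction expressed as % of positive control; Raji cell viability recorded as % at the 1000 ratio. IC50 as mol ratio to TPA inhibiting 50% of control.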

Data set [2] relates to Raji. In words: Inhibition of TPA-induced Epstein-Barr virus early antigen in Raji cells at 10 mol ratio/TPA relative to control; values are per cent of control. The settings on record: human gammaherpesvirus 4.
Data set [3] relates to Raji. In words: Inhibition of TPA-induced Epstein-Barr virus early antigen in Raji cells at 500 mol ratio/TPA relative to control; values are per cent of control. The conditions noted are these: human gammaherpesvirus 4.
Data set [4] concerns Raji. In words: Inhibition of TPA-induced Epstein-Barr virus early antigen in Raji cells at 100 mol ratio/TPA relative to control; values are per cent of control. The conditions noted are these: human gammaherpesvirus 4.
For data set [5], the system named is Raji. In words: Inhibition of TPA-induced Epstein-Barr virus early antigen in Raji cells at 1000 mol ratio/TPA relative to control; values are per cent of control. The conditions noted are these: human gammaherpesvirus 4.

With `C=C(C)/C=C/C[C@@H](C)[C@H]1CC[C@@]2(C)[C@@H]3C=C[C@@]45O[C@@H](OC)[C@]3(CC[C@]12C)[C@@H]4CC[C@H](O[C@@H]1O[C@H](CO)[C@@H](O)[C@H](O)[C@H]1O)C5(C)C` [CHARANTOSIDE I], the viability at 1000 mol ratio/TPA in data set [1] was found to be 70%. For the same molecule, the level, % of control stood at 100% with Raji [2], 35.4% in the data set on Raji [3], 81.1% in the data set with Raji [4] and 12.6% in the data set on Raji [5].

In the case of `CO[C@H](C=C(C)C)C[C@@H](C)[C@H]1CC[C@@]2(C)[C@@H]3C=C[C@@]45OC[C@]3(CC[C@]12C)[C@@H]4CC[C@H](O[C@@H]1O[C@H](CO)[C@@H](O)[C@@H](O)[C@H]1O)C5(C)C` [CHARANTOSIDE VI], in data set [1], the viability at 1000 mol ratio/TPA is 70%. In addition, the level, % of control was determined as 100% in the data set on Raji [2], 35.9% with Raji [3], 82% with Raji [4] and 12.7% in the data set on Raji [5].

Turning to `COC(C)(C)/C=C/C[C@@H](C)[C@H]1CC[C@@]2(C)[C@@H]3C=C[C@@]45OC[C@]3(CC[C@]12C)[C@@H]4CC[C@H](O[C@@H]1O[C@H](CO)[C@@H](O)[C@H](O)[C@H]1O)C5(C)C` [MOMORDICOSIDE F1], the viability at 1000 mol ratio/TPA in data set [1] was 70%. In addition, the level, % of control in the data set on Raji [2] was 100%; in the data set on Raji [3], 31.5%; in the data set on Raji [4] it was 78.1%; in the data set with Raji [5], 11.3%.

Turning to `CC1=C(/C=C/C(C)=C/C=C/C(C)=C/C=C/C=C(C)/C=C/C=C(C)/C=C/C2=C(C)CCCC2(C)C)C(C)(C)CCC1`, the level, % of control in the data set with Raji [2] was determined as 100%; with Raji [3], 34.2%; with Raji [4], 82.1%; in the data set on Raji [5], 8.6%.

As for `C=C(C)/C=C/C[C@@H](C)[C@H]1CC[C@@]2(C)[C@@H]3C=C[C@@]45OC(=O)[C@]3(CC[C@]12C)[C@@H]4CC[C@H](O[C@@H]1O[C@H](CO)[C@@H](O)[C@H](O)[C@H]1O)C5(C)C` [CHARANTOSIDE VII], the viability at 1000 mol ratio/TPA in data set [1] was determined as 70%. For the same molecule, the level, % of control in the data set on Raji [2] came out at 100%; in the data set on Raji [3] it was 28.1%; in the data set with Raji [4] it was 75.1%; in the data set on Raji [5] it was 9.9%.

For the molecule `C[C@H](C/C=C/C(C)(C)O)[C@H]1CC[C@@]2(C)[C@@H]3C=C[C@@]45OC[C@]3(CC[C@]12C)[C@@H]4CC[C@H](O[C@@H]1O[C@H](CO)[C@@H](O)[C@@H](O)[C@H]1O)C5(C)C` [MOMORDICOSIDE F2], the viability at 1000 mol ratio/TPA in data set [1] came out at 70%. Besides, the level, % of control was determined as 100% in the data set on Raji [2], 29.7% with Raji [3], 76.9% in the data set with Raji [4] and 9.1% with Raji [5].

`COc1cc(/C=C/C(=O)CC(=O)/C=C/c2ccc(O)c(OC)c2)ccc1O` [CURCUMIN]: in data set [1], the viability at 1000 mol ratio/TPA worked out at 70%. Further, the level, % of control with Raji [2] is 100%; with Raji [3], 22.8%; in the data set on Raji [4], 81.8%; in the data set on Raji [5], 0%.

As to `CO[C@H]1C=C2[C@@H](CC[C@H](O[C@@H]3O[C@H](CO)[C@@H](O)[C@H](O)[C@H]3O)C2(C)C)[C@]2(C=O)CC[C@]3(C)[C@@H]([C@H](C)C/C=C/C(C)(C)OC)CC[C@@]3(C)[C@H]12` [CHARANTOSIDE VIII], the viability at 1000 mol ratio/TPA in data set [1] was found to be 70%. For the same molecule, the level, % of control with Raji [2] worked out at 100%; in the data set on Raji [3] it was 38.5%; in the data set on Raji [4], 82.5%; with Raji [5] it was 15.3%.

For the molecule `C=C(C)/C=C/C[C@@H](C)[C@H]1CC[C@@]2(C)[C@@H]3C=C[C@@]45OC[C@]3(CC[C@]12C)[C@@H]4CC[C@H](O[C@@H]1O[C@H](CO)[C@@H](O)[C@@H](O)[C@H]1O)C5(C)C` [CHARANTOSIDE IV], the viability at 1000 mol ratio/TPA in data set [1] was 70%. For the same molecule, the level, % of control amounted to 100% in the data set on Raji [2], 35% in the data set on Raji [3], 81.1% in the data set with Raji [4] and 12.1% in the data set on Raji [5].
